Series [1] deals with Human immunodeficiency virus 1. Kind of series: Antiviral activity against wild type HIV1 by MTT assay. In kind it is functional, organism-based.
In series [2] the test system is Human immunodeficiency virus 1. The series can be described thus: Antiviral activity against […] HIV1 bearing reverse transcriptase K103/Y181C mutation by MTT assay. Format: functional, organism-based.
The nature of series [3]: Selectivity index, ratio of CC50 for human MT4 cells to EC50 for HIV2 ROD. The note with it: for selectivity ratio: MT4 cells, read-out: Ratio CC50/EC50; for Ratio CC50/EC50: mt4. Format: toxicity, cell-based. In short, it runs like this:
(§1)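 Ratio of CC₅₀ to EC₅₀. Both come from a 5-day MTT assay in MT-4 cells, using parallel mock-infected wells and wells infected with the named virus strain (100–300 CCID₅₀), with serial fivefold compound dilutions in triplicate.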

For series [4], the system named is Human immunodeficiency virus 1. The series can be described thus: Antiviral activity against HIV1 3B infected in human MT4 cells assessed as virus-induced cytopathic effect by MTT assay. Format: functional, organism-based. The note with it: Human immunodeficiency virus 1, 3B. In short, it runs like this:
(§2)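 MT-4 cells (exponentially growing, resuspended at 6 × 10⁵ cells/mL) are infected with HIV-1 IIIB or HIV-2 ROD stock at 100–300 CCID₅₀. Serial fivefold compound dilutions are added at the start, in triplicate wells. After 5 days, viability is read by MTT reduction at OD540, using the median OD of three wells. EC₅₀ is the concentration giving 50% protection from the viral cytopathic effect.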
A general note: Protection from cytopathic effect is a common read-out in antiviral testing.

The test system of series [5] is Human immunodeficiency virus 2. The series can be described thus: Antiviral activity against HIV2 ROD infected in human MT4 cells assessed as virus-induced cytopathic effect by MTT assay. In kind it is functional, organism-based. The note with it: Human immunodeficiency virus 2, ISOLATE ROD. In short, it runs like this:
as §2

Series [6] is described as follows: Cytotoxicity against human MT4 cells by MTT assay. Format: cell-based. In short, it runs like this:
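Mock-infected MT-4 cells (6 × 10⁵ cells/mL) are run in parallel triplicate wells with serial fivefold compound dilutions and culture medium in place of virus. After 5 days, MTT formazan is read at OD540, using the median OD of three wells. CC₅₀ is the concentration that cuts absorbance of the mock-infected control by 50%.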
On the technique in general: Formazan colour is commonly taken as a measure of viable cells.

Series [7] can be described thus: Selectivity index, ratio of CC50 for human MT4 cells to EC50 for HIV1 3B. In kind it is toxicity, cell-based. The note with it: for selectivity ratio: MT4 cells, read-out: Ratio CC50/EC50; for Ratio CC50/EC50: mt4. The essentials: as §1

The structures appear in SMILES notation.

As a reminder, the EC50 is the concentration needed to bring the measured effect to its halfway point. For the molecule `Cc1ccc(NC(=O)CSc2nnc(C)n2-c2ccccc2)c(Br)c1`, the EC50 in series [1] is 0.1 µM; in series [2] it was 1.3 µM.
For orientation: IC50 means the concentration that inhibits the measured activity by half. A lower IC50 goes with greater potency in that assay. Turning to `Cc1cc(C)c(-n2nnnc2SCC(=O)Nc2ccccc2Cl)c(C)c1`, the IC50 in series [1] came to 0.005 µM.
One may read the CC50 as the concentration at which the toxic effect on the cells reaches its halfway point. Lower therefore signals greater toxicity to the cells. Regarding `Cc1ccccc1NC(=O)CSc1nccn1-c1ccc(Cl)cc1`, the figures for the selectivity ratio in series [3] and in series [7] were below 1 and 5, respectively. In addition, the EC50 is 35.4 µM in series [4] and above 160 µM in series [5]. Also, the CC50 in series [6] turned out to be 160 µM.
In the case of `O=C(CSc1nccn1-c1ccc(Cl)cc1)Nc1ccccc1Cl`, the “Ratio CC50/EC50” value in series [3] and in series [7] was “Not Active” throughout. Further, the values for the EC50 in series [4] and in series [5] were at least 11.7 µM and above 330 µM, respectively. The CC50 in series [6] was above 330 µM.
As to `Cc1ccccc1NC(=O)CSc1nccn1-c1cccc2ccccc12`, the values for the selectivity ratio in series [3] and in series [7] were below 1 and 14, respectively. Also, the EC50 in series [4] was 2.46 µM; in series [5], above 34.6 µM. In series [6], this molecule came in with a CC50 of 34.6 µM.
The like results for `O=C(CSc1nccn1-c1cccc2ccccc12)Nc1ccccc1F` were, in that order, below 1, 20, 1.78 µM, above 34.7 µM and 34.7 µM.
On to `Cc1ccc(NC(=O)CSc2nccn2-c2cccc3ccccc23)c(Br)c1`, for which the selectivity ratio in series [3] is below 1; in series [7], 40. In addition, the EC50 in series [4] is 0.73 µM; in series [5], above 29.4 µM. The CC50 in series [6] was found to be 29.4 µM.
Take `COc1ccc(-n2ccnc2SCC(=O)Nc2ccccc2C)cc1`: in series [3], the “Ratio CC50/EC50” value is “Not Active”. The EC50 in series [4] was 155 µM; in series [5] it was above 354 µM. The same molecule yielded a CC50 in series [6] above 354 µM. The selectivity ratio in series [7] was above 2.
Consider `O=C(CSc1nccn1-c1ccc(Cl)cc1)Nc1ccccc1Br`, for which the “Ratio CC50/EC50” value in series [3] is “Not Active”. Further, the EC50 in series [4] was 15.8 µM; in series [5] it was above 296 µM. The molecule further displayed a CC50 in series [6] above 300 µM. In addition, in series [7], the selectivity ratio is above 19.
Take `Cc1ccc(-n2ccnc2SCC(=O)Nc2ccccc2C)cc1`: the selectivity ratio in series [3] was below 1; in series [7] it was 5. Moreover, the EC50 in series [4] was 30.9 µM; in series [5] it was above 147 µM. Also, the CC50 in series [6] turned out to be 147 µM.
For the molecule `O=C(CSc1nccn1-c1ccc(Cl)cc1)Nc1ccccc1[N+](=O)[O-]`, the “Ratio CC50/EC50” value in series [3] is recorded as “Not Active”. The figures for the EC50 in series [4] and in series [5] were 4.86 µM and above 321 µM, respectively. This molecule gave a CC50 in series [6] above 321 µM. Also, the selectivity ratio in series [7] was above 66.
Turning to `COc1ccc(-n2ccnc2SCC(=O)Nc2ccccc2[N+](=O)[O-])cc1`, the selectivity ratio in series [3] was below 1; in series [7], above 9. Besides, the values for the EC50 in series [4] and in series [5] were 17.9 µM and above 161 µM, respectively. This molecule had a CC50 in series [6] of 161 µM.
`Cc1ccc(-n2ccnc2SCC(=O)Nc2ccc(C)cc2Br)cc1`: the results for the selectivity ratio in series [3] and in series [7] were below 1 and 66, respectively. Besides, the EC50 in series [4] and in series [5] was above 80.8 µM in each case. For the same molecule, in series [6], the CC50 was 80.8 µM.
Turning to `Cc1ccc(-n2ccnc2SCC(=O)Nc2ccccc2F)cc1`, the selectivity ratio in series [3] and in series [7] was below 1 in each case. For the same molecule, the EC50 in series [4] and in series [5] was above 37.9 µM each time. The molecule also displayed a CC50 in series [6] of 37.9 µM.
For the molecule `Cc1ccc(-n2ccnc2SCC(=O)Nc2ccccc2Cl)cc1`, the selectivity ratio was below 1 in series [3] and 7 in series [7]. Further, the EC50 in series [4] is 4.97 µM; in series [5], above 33.7 µM. For the same molecule, in series [6], the CC50 is 33.7 µM.
On to `O=C(CSc1nccn1-c1cccc2ccccc12)Nc1ccccc1Cl`, for which the selectivity ratio in series [3] was below 1; in series [7], 170. Besides, the EC50 is 0.2 µM in series [4] and above 35.2 µM in series [5]. This molecule displayed a CC50 in series [6] of 35.2 µM.
The like results for `O=C(CSc1nccn1-c1cccc2ccccc12)Nc1ccccc1[N+](=O)[O-]` were, in that order, below 1, 162, 0.18 µM, above 28.8 µM and 28.8 µM.
With `COc1ccc(-n2ccnc2SCC(=O)Nc2ccccc2F)cc1`, the “Ratio CC50/EC50” value in series [3] and in series [7] was “Not Active” in each case. Further, the EC50 in series [4] and in series [5] was above 42 µM throughout. The molecule also returned a CC50 in series [6] of at least 42 µM.
`COc1ccc(-n2ccnc2SCC(=O)Nc2ccccc2Br)cc1`: the “Ratio CC50/EC50” value in series [3] was “Not Active”. Further, the figures for the half-maximal effective concentration (EC50) in series [4] and in series [5] were at least 18.4 µM and above 299 µM, respectively. Moreover, the CC50 in series [6] is above 299 µM.
For `Cc1ccc(-n2ccnc2SCC(=O)Nc2ccccc2Br)cc1`, the figures for the selectivity ratio in series [3] and in series [7] were below 1 and 8, respectively. For the same molecule, the half-maximal effective concentration (EC50) was 5.15 µM in series [4] and above 39.3 µM in series [5]. This molecule had a CC50 in series [6] of 39.3 µM.
The like results for `Cc1ccc(-n2ccnc2SCC(=O)Nc2ccccc2[N+](=O)[O-])cc1` were, in that order, below 1, 126, 1.03 µM, above 131 µM and 131 µM.
`O=C(CSc1nccn1-c1ccc(Cl)cc1)Nc1ccccc1F`: in series [3], the “Ratio CC50/EC50” value is “Not Active”. Besides, the EC50 in series [4] was 43.8 µM; in series [5] it was above 345 µM. Further, the CC50 in series [6] was above 345 µM. Moreover, in series [7], the selectivity ratio is above 8.
On to `Cc1ccc(NC(=O)CSc2nccn2-c2ccc(Cl)cc2)c(Br)c1`, for which the results for the selectivity ratio in series [3] and in series [7] were below 1 and 64, respectively. Also, the EC50 in series [4] was at least 55.2 µM; in series [5] it was above 204 µM. In series [6], half-maximal cytotoxicity (CC50) was put at 221 µM.
The like results for `O=C(CSc1nccn1-c1cccc2ccccc12)Nc1ccccc1Br` were, in that order, below 1, 48, 0.64 µM, above 30.5 µM and 30.5 µM.
Take `COc1ccc(-n2ccnc2SCC(=O)Nc2ccccc2Cl)cc1`: the “Ratio CC50/EC50” value in series [3] was “Not Active”. In addition, the EC50 in series [4] was 32.3 µM; in series [5] it was above 334 µM. This molecule came in with a CC50 in series [6] above 334 µM. Further, the selectivity ratio in series [7] was above 10.
Regarding `COc1ccc(-n2ccnc2SCC(=O)Nc2ccc(C)cc2Br)cc1`, the selectivity ratio in series [3] and in series [7] was below 1 throughout. Further, the EC50 in series [4] and in series [5] was above 25.8 µM throughout. The molecule further came in with a CC50 in series [6] of 25.8 µM.
Regarding `CC(C)Nc1cccnc1N1CCN(C(=O)c2cc3cc(NS(C)(=O)=O)ccc3[nH]2)CC1` [DELAVIRDINE], the CC50 in series [6] is above 3.83 µM. Moreover, the selectivity ratio in series [7] is above 12.
For `O=C1Nc2ccc(Cl)cc2[C@@](C#CC2CC2)(C(F)(F)F)O1` [EFAVIRENZ], in series [6], the CC50 is above 6.34 µM. In addition, the selectivity ratio in series [7] was above 1430.
In series [6], `Cc1ccnc2c1NC(=O)c1cccnc1N2C1CC1` [NEVIRAPINE] registered a CC50 above 15 µM.
In series [6], `Cc1cn([C@H]2C[C@H](N=[N+]=[N-])[C@@H](CO)O2)c(=O)[nH]c1=O` [ZIDOVUDINE] registered a CC50 above 93.5 µM. The selectivity ratio in series [7] was above 6190.

For the origin of these results see ChEMBL document CHEMBL1153517, “Synthesis and biological evaluation of imidazole thioacetanilides as novel non-nucleoside HIV-1 reverse transcriptase inhibitors” (Bioorg Med Chem, 2009).
